Assay outcomes from PubChem.
KCNK3 block: human KCNK3 channel inhibition, primary screen. AID 602410. B-score at 10 µM. CHO-KCNK3 thallium flux, FluxOR fluorescence; hits give low values. 0.84% of 340,000 active;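 active = B-score under library mean minus 4 SD, starting fluorescence ratio at most library mean plus 5 SD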;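 note: more negative B-score means stronger inhibition of thallium flux through KCNK3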
KCNK9 block: human KCNK9 channel inhibition. Q9NPC2. HEK293 KCNK9, FluxOR thallium flux fluorescence; hits give low values. B-score at 10 µM. 1.2% of 310,000 active;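 active = ratio B-score over 3 SD below the library mean, with starting fluorescence within 5 SD of its mean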;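 note: negative B-score means less thallium flux so channel inhibition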
Kir21 inh: blocks the mouse Kir2.1 inward-rectifier potassium channel. P35561. HEK293-Kir2.1, FluxOR thallium flux fluorescence; hits give low values. B-score at 10 µM. 0.85% of 310,000 active. AID 1672;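 active = fluorescence ratio B-score at or below minus 3 SD of library scores, with starting-brightness B-score within 2 SD, cut at about -4.2 in these data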;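 note: channel flux triggered by added potassium and thallium sulfate stimulus; B-score of peak minus minimum fluorescence over baseline after thallium stimulus; more negative B-score means stronger Kir2.1 block with less thallium influx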
Target sequence (P35561 whole entry, looked up): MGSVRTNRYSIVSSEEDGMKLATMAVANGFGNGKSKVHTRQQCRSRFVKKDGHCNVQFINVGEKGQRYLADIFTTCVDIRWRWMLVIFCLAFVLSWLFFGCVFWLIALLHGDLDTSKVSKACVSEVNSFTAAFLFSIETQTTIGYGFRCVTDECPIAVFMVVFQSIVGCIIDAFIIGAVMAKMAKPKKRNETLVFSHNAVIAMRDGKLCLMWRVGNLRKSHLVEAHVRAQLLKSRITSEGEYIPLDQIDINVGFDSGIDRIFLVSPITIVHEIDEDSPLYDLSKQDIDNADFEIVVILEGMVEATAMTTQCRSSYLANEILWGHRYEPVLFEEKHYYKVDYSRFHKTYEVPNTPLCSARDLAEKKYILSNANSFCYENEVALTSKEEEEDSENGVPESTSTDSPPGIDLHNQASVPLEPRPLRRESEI
hERG protect: hERG (human) protection from proarrhythmic block; CHO-hERG, FluxOR thallium flux, dofetilide IC70 present; activation (rescue from dofetilide block), less the hit threshold, % at 10 µM; 0.51% of 310,000 active;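 active = activation above the mean of controls blocked by dofetilide plus 5 SD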;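 note: thallium influx through hERG after potassium depolarization seen as dye fluorescence rise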
KCNQ1 block: inhibitors of human KCNQ1 potassium channel; P51787; CHO-K1 KCNQ1, FluxOR thallium flux fluorescence; hits give high values; 1.3% of 310,000 active; AID 2642; B-score at 10 µM;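 active = compounds whose thallium flux B-score, printed positive for inhibition, exceeds three library SD while starting fluorescence stays within three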;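 note: channel opened by potassium depolarization with thallium stimulus after 20 min compound exposure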
KCNQ1 pot: potentiators or activators of human KCNQ1 potassium channel. P51787. CHO-K1 KCNQ1, thallium flux FluxOR fluorescence; hits give high values. B-score at 10 µM. 0.35% of 310,000 active. AID 2648;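 active = fluorescence ratio B-score, a plate-corrected score, at least three library SD, with initial intensity B-score within 5 SD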
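Doses: Single concentration per compound, DMSO matched to controls | Test system: KCNQ1-transfected CHO-K1 cells | Timing: 90 min dye loading and 20 min compound exposure, both at room temperature | Measured by: Kinetic FluxOR thallium fluorescence, 10-s 1-Hz baseline, 110-s post-stimulus read | Medium: Assay buffer with matched DMSO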
The depositor's hits bear a star; i = inactive; x = no result given. Shown are actives, neighbours in structure and some others; about 3.7% of the full set was active somewhere.

SMILES	KCNK3 block	KCNK9 block	Kir21 inh	hERG protect	KCNQ1 block	KCNQ1 pot
O=C(c1ccccc1)c1cc([N+](=O)[O-])ccc1N1CCOCC1	i	i	-1.26	-5.2	i	i
CCn1c2ccccc2c2cc(NC(=O)CNCC3CCCO3)ccc21 (centres undefined)	i	i	-9.13*	-13.4	i	i
OC1CCN(c2c3c(nc4cc(-c5ccc(Cl)cc5)nn24)CCC3)CC1	i	i	0.05	-3.9	i	i
CCCCn1nc(C(=O)Nc2ccc3c(c2)OCO3)c2ccccc2c1=O	-10.2*	x	x	x	x	x
COC(=O)CCC(C)N1CCC(Oc2ccc(C(=O)NCc3ccccn3)cc2)CC1 (centres undefined)	i	i	0.42	-8.9	i	i
CCOC(=O)c1sc(NC(=O)C(CC)Sc2nnc3c4ccccc4n(C(C)C)c3n2)nc1C (centres undefined)	-10.9*	x	x	x	x	x
Cc1ccc(NC(=O)C2Cc3ccccc3CN2C(=O)c2ccccc2)cc1Cl (centres undefined)	i	i	1.51	-7.2	i	i
O=S(=O)(c1ccccc1)N(CC1CO1)c1cc(Cl)ccc1Cl (centres undefined)	i	i	-1.49	-8.9	i	i
COc1ccc(NS(=O)(=O)c2ccc(N3CCCCC3)c(N)c2)cc1	i	x	x	x	x	x
CCC1(c2ccc(Cl)cc2)NC(=S)N(c2ccc(C)c(C)c2)N1 (centres undefined)	i	i	-0.47	68.3*	i	103*
CCOC(=O)C1CCN(S(=O)(=O)c2cccc3nonc23)CC1	i	i	1.25	14.4*	i	i
Cn1cccc1/C=N/n1c(-c2ccc(C(C)(C)C)cc2)n[nH]c1=S	i	-7.67*	-1.98	-3.9	i	i
Cc1ccc(CNC(=O)c2cn(C3CCCC3)c(=O)c3c2c2ccccc2n3C)o1	x	-6.71*	0.43	-4.3	i	i
Cc1cc(C)c(OCCCCN(C)C)c(Br)c1	i	i	-2.54	-5.5	i	i
COc1ccc(NC(=O)c2ccco2)c(OC)c1	i	i	-1.25	-6.6	i	i
Cc1ccc(C#CC[N+]2(CC#Cc3ccc(C)cc3)CCCCC2)cc1	i	i	-6.81*	-30.4	12*	i
c1ccc(-c2cc(N3CCOCC3)nc3ccccc23)cc1	i	i	-0.88	-5.1	6*	i
O=C(NCc1ccccc1)c1sc(=S)n2c1[nH]c(=O)c1ccccc12	i	i	-1.93	-15.9	7*	i
CC(=O)NNC(=O)c1sc(=S)n2c1[nH]c(=O)c1sccc12	i	i	0.06	-10.1	i	i
CC(/C=C/c1ccccc1)=N\NC(=O)Cn1nc(C)cc1C	i	i	-4.07	-9.4	i	i
CCCCCCNC(=O)C(C#N)c1nc2ccccc2nc1N1CCOCC1 (centres undefined)	i	-6.77*	-0.67	-2.3	7*	i
CC(NCC(O)COCCC12CC3CC(CC(C3)C1)C2)c1ccccc1 (centres undefined)	i	i	-12.2*	-18.2	8*	i
Cc1ccc(S(=O)(=O)c2c(C)nn(C(C)(C)C)c2OC(=O)C2CCCC2)cc1	-8.82*	-8*	-0.69	-2.6	i	i
N#C/C(=C/c1ccc(N2CCCCC2)cc1)c1cccc(F)c1	i	i	-1.42	-10.3	i	i
CC(C)(C)OC(=O)N1CCC[C@H]1c1nnc(SCc2ccc(Cl)cc2)o1	i	i	-7.48*	-11.0	i	i
SMILES	KCNK3 block	KCNK9 block	Kir21 inh	hERG protect	KCNQ1 block	KCNQ1 pot
CCOc1ccccc1NC(=O)c1nnn(CC(=O)Nc2cc(C)cc(C)c2)c1N	i	i	-0.01	-4.4	i	i
COC(=O)Cc1c(O)ccn(Cc2cccc3ccccc23)c1=O	i	i	-1.89	-12.4	i	i
O=C(CSc1ncnc2c1cnn2-c1ccc(Cl)cc1)NCc1ccc2c(c1)OCO2	i	i	0.15	4.7*	i	i
Cn1ccc(NC(=O)Nc2cccc([N+](=O)[O-])c2)n1	i	i	2.43	-12.4	6*	i
O=C1C2CCCCC2C(=O)N1Cc1ccccc1 (centres undefined)	i	i	0.6	-4.1	i	i
CCOc1ccc(NC(=O)CN(c2ccc([N+](=O)[O-])cc2)S(=O)(=O)c2ccccc2)cc1	i	i	0.01	-9.5	6*	i
C[C@]12CC[C@H](O)CC1=C[C@H](O)C1C2CC[C@@]2(C)C1CC[C@@]2(O)C#Cc1ccc(CN)cc1 (some centres undefined)	i	x	x	x	x	x
